This note sets out measurements from ChEMBL document CHEMBL1135582, “Synthesis and structure-activity relationships of amide and hydrazide analogues of the cannabinoid CB(1) receptor antagonist N-(piperidinyl)- 5-(4-chlorophenyl)-1-(2,4-dichlorophenyl)-4-methyl-1H-pyrazole-3-carboxamide (SR141716)” (J Med Chem, 2002).

By EC50 is commonly meant the midpoint of the concentration-response curve. The low end stands for greater potency, the high end for weaker potency. By Ki is commonly meant the equilibrium dissociation constant of an inhibitor or competing ligand from its target. Read a low Ki as tighter binding.

The species named for experiment [1] is Rattus norvegicus. Description: The effective concentration using [35S]GTP-gamma-S binding assay in rat membranes. It is filed as functional. (In general: GTPγS is a poorly hydrolysed GTP analogue; its binding reports G protein activation.)
Experiment [2] is filed under the species Rattus norvegicus. Description: Maximum concentration based on [35S]GTP-gamma-S binding assay in rat membranes. It is filed as functional.
Experiment [3] is described as follows: Selectivity measured as CB2/CB1.
Experiment [4] has as its target T1, Cannabinoid receptor 1 (Rattus norvegicus, UniProt P20272). The experiment can be described thus: Binding affinity in a competition assay by displacement of [3H]CP-55940 from Cannabinoid receptor 1 in rat whole brain membrane preparation. It is filed as cell membranes. On the technique in general: Loss of bound radioactivity is the signal in a displacement assay; it reports binding, not function.

Experiment [5] has as its target T1, Cannabinoid receptor 1. Description: Binding affinity in a competition assay by displacement of [3H]- SR-141716 from Cannabinoid receptor 1 in rat whole brain membrane preparation. The format is cell membranes.
The target in experiment [6] is Cannabinoid receptor 2 (Homo sapiens, UniProt P34972). Description: Binding affinity at cannabinoid receptor 2 in a competition assay with [3H]CP-55940 as radioligand.
Cannabinoid receptor 2, sequence (P34972 whole entry): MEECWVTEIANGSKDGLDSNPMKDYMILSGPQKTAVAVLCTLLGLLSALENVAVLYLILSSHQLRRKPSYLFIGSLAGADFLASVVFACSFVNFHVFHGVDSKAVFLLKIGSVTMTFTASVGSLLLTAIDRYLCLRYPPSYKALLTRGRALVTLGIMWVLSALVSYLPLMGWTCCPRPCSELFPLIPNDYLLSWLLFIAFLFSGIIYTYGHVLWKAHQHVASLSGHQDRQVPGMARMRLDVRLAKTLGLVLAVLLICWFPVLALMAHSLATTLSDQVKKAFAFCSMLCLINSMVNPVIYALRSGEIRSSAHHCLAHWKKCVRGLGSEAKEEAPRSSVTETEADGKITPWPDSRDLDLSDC
Experiment [7] deals with T2, Cannabinoid receptor (Mus musculus) (UniProt P47746+P47936). Description: Dissociation Constant in Mouse isolated vas deferens at 316 nM of compound using cannabinoid receptor agonist WIN-55 212-2 (95% confidence limits). The format is functional, tissue-based. The gist of the method:
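Vasa deferentia from albino MF1 mice (26–44 g) in organ bath, electrically stimulated until twitch amplitude stable. Antagonist (DMSO vehicle) added 30 min before cumulative agonist additions at 5 min intervals, stimulating final 2 min of each. Inhibition relative to pre-agonist twitch; KB from single concentration ratio, (x − 1) = B/KB, via (2 + 2) parallel line assay; 95% confidence limits; n = 5 or 6.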

The target of experiment [8] is T2, Cannabinoid receptor (Mus musculus). The experiment can be described thus: Dissociation Constant in Mouse isolated vas deferens at 316 nM of compound using cannabinoid receptor agonist WIN-55 212-2. It is filed as functional, tissue-based. The procedure, abridged: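 Vasa deferentia from MF1 mice (26–44 g) were electrically stimulated in an organ bath until twitches were stable. Percent twitch inhibition was measured. KB came from a single concentration ratio via (x−1)=B/KB, with ratios from (2+2) parallel line assays. Results are means with 95% confidence limits.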

Experiment [9] has the same target. Description: Dissociation Constant in Mouse isolated vas deferens at 31.6 nM of compound using cannabinoid receptor agonist WIN-55 212-2.

T1 sequence (P20272 whole entry): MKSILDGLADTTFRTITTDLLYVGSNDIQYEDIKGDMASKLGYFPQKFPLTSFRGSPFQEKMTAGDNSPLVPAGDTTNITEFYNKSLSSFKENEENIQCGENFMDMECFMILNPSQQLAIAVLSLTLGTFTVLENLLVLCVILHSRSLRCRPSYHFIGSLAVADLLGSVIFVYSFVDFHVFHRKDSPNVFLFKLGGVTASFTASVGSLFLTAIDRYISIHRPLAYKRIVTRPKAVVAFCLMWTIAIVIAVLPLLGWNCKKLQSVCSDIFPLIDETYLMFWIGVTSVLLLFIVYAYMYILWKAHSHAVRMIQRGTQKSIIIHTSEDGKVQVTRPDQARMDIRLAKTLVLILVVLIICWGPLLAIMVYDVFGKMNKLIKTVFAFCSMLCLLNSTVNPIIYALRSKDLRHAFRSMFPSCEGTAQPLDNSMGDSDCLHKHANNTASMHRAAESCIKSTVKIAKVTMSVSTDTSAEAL
T2 sequence (P47746 whole entry, looked up): as the sequence (P20272 whole entry) above, with E95D counted along it
T2 sequence (P47936 whole entry, looked up): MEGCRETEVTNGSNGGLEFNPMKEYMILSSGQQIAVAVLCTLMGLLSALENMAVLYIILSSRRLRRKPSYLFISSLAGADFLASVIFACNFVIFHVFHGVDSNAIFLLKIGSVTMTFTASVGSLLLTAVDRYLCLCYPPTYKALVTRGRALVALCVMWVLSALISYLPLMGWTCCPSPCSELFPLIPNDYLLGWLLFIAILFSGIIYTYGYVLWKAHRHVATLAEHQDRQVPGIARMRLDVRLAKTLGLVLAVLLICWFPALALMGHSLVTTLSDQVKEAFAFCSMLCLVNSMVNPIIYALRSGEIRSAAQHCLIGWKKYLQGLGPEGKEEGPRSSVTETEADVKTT

Take `Cc1c(C(=O)NCCO)nn(-c2ccc(Cl)cc2Cl)c1-c1ccc(Cl)cc1`: the EC50 in experiment [1] came to 1670 µM. The Emax in experiment [2] was -76.5. The Selectivity in experiment [3] worked out at 11.

Compound `Cc1c(C(=O)NO)nn(-c2ccc(Cl)cc2Cl)c1-c1ccc(Cl)cc1` yielded a Selectivity in experiment [3] of 5.

With `Cc1c(C(=O)N[C@@H](C)CO)nn(-c2ccc(Cl)cc2Cl)c1-c1ccc(Cl)cc1`, the Ki was found to be 0.117 µM in experiment [4], 0.123 µM in experiment [5] and 5.9 µM in experiment [6]. Besides, the EC50 in experiment [1] was 294 µM. In experiment [2], this compound yielded an Emax of -83.8. Further, in [3], the Selectivity was determined as 50.

In turn, `CCCNC(=O)c1nn(-c2ccc(Cl)cc2Cl)c(-c2ccc(Cl)cc2)c1C` showed an EC50 in [1] of 11.1 µM. The compound also gave an Emax in experiment [2] of -35.7. In [3], the Selectivity was 99.

For the compound `Cc1c(C(=O)NC2CCCCC2)nn(-c2ccc(Cl)cc2Cl)c1-c1ccc(Cl)cc1`, in [1], the EC50 came out at 26 µM. This compound also yielded an Emax in experiment [2] of -22.1. The compound also displayed a Selectivity in experiment [3] of 93.

In turn, `Cc1c(C(=O)NCCCO)nn(-c2ccc(Cl)cc2Cl)c1-c1ccc(Cl)cc1` yielded an EC50 in experiment [1] of 241 µM. This compound also showed an Emax in experiment [2] of -83.3. The Selectivity in [3] came to 8.

In turn, `Cc1c(C(=O)NN)nn(-c2ccc(Cl)cc2Cl)c1-c1ccc(Cl)cc1` displayed an EC50 in experiment [1] of 419 µM. For the same compound, the Emax in experiment [2] is -71.7. In addition, in experiment [3], the Selectivity turned out to be 32.

In [1], `Cc1c(C(=O)NC(C)C)nn(-c2ccc(Cl)cc2Cl)c1-c1ccc(Cl)cc1` gave an EC50 of 16 µM. In experiment [2], the Emax is -46.4. In [3], this compound showed a Selectivity of 59.

For the compound `Cc1c(C(=O)N[C@H](C)CO)nn(-c2ccc(Cl)cc2Cl)c1-c1ccc(Cl)cc1`, the Ki in experiment [4] amounted to 0.117 µM; in experiment [5], 0.0998 µM; in experiment [6] it was 1.77 µM. Moreover, in experiment [1], the midpoint of the response, the EC50, lay at 292 µM. Besides, the Emax in experiment [2] was -83. This compound also came in with a Selectivity in [3] of 15.

For `Cc1c(C(=O)NN2CCOCC2)nn(-c2ccc(Cl)cc2Cl)c1-c1ccc(Cl)cc1`, in experiment [7], the Kb was found to be 0.0125 µM. Moreover, the EC50 in experiment [1] is 38.9 µM. The compound also gave an Emax in [2] of -76.3. This compound had a Selectivity in experiment [3] of 105.

`CCNC(=O)c1nn(-c2ccc(Cl)cc2Cl)c(-c2ccc(Cl)cc2)c1C`: in [1], the EC50 amounted to 30.3 µM. This compound also registered an Emax in experiment [2] of -46.9. Also, the Selectivity in experiment [3] was determined as 67.

In [1], `CCCCNC(=O)c1nn(-c2ccc(Cl)cc2Cl)c(-c2ccc(Cl)cc2)c1C` yielded a concentration giving a half-maximal response (EC50) of 8.54 µM. In addition, in experiment [2], the Emax is -38.5. Also, in [3], the Selectivity was 119.

As to `CNNC(=O)c1nn(-c2ccc(Cl)cc2Cl)c(-c2ccc(Cl)cc2)c1C`, in [1], the EC50 came out at 12000 µM. In other words, the millimolar range.

On to `Cc1c(C(=O)NCC(C)C)nn(-c2ccc(Cl)cc2Cl)c1-c1ccc(Cl)cc1`, for which, in experiment [8], the Kb was 0.0212 µM. The compound further yielded an EC50 in experiment [1] of 7.54 µM. Also, in experiment [2], the Emax is -11. This compound registered a Selectivity in experiment [3] of 61.

`Cc1c(C(=O)NCCCCO)nn(-c2ccc(Cl)cc2Cl)c1-c1ccc(Cl)cc1` gave an EC50 in experiment [1] of 304 µM. This compound came in with an Emax in experiment [2] of -79.5.

`CCCCCNC(=O)c1nn(-c2ccc(Cl)cc2Cl)c(-c2ccc(Cl)cc2)c1C` returned an EC50 in [1] of 5.27 µM. Also, the Emax in experiment [2] was -7.4.

Take `CCCCCCNC(=O)c1nn(-c2ccc(Cl)cc2Cl)c(-c2ccc(Cl)cc2)c1C`: the EC50 in experiment [1] is 29.4 µM. The same compound came in with an Emax in [2] of -13. Moreover, the Selectivity in experiment [3] is 378. This compound also returned a Kb in experiment [9] of 0.0154 µM.

For the compound `CCNNC(=O)c1nn(-c2ccc(Cl)cc2Cl)c(-c2ccc(Cl)cc2)c1C`, the midpoint of the response in experiment [1], the EC50, lay at 495 µM.
